ChEMBL document CHEMBL1153019, “Lignans with anti-HIV activity from Schisandra propinqua var. sinensis” (J Nat Prod, 2009)

Experiments:
[1] = Cytotoxicity against human C8166 cells by MTT assay; format: cell-based
Method in brief: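 MTT read-out of C8166 cell viability, run in parallel with the anti-HIV-1 cytopathic-effect assay. AZT served as positive control, and CC50 was derived.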

[2] = test system: Human immunodeficiency virus 1; experiment: Antiviral activity against HIV1 3B in human C8166 cells assessed as inhibition of virus-induced cytopathogenicity; format: functional, organism-based; conditions: Human immunodeficiency virus 1, 3B
Method in brief: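 HIV-1 cytopathic-effect inhibition in C8166 cells, run in parallel with the cytotoxicity test. AZT served as positive control, and EC50 was the read-out.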

[3] = Selectivity index, ratio of CC50 for human C8166 cells to EC50 for HIV1 3B; format: toxicity, cell-based; conditions: read-out: Ratio CC50/EC50

Row | EC50 [2] | SMILES | CC50 [1] | selectivity ratio [3]
1 | 22.9 µM | COc1cc2c(c(OC)c1OC)-c1c(cc3c(c1OC)OCO3)[C@H](OC(=O)c1ccccc1)[C@H](C)[C@](C)(O)[C@H]2OC(=O)c1ccccc1 | > 200 µM | > 8.7
2 | 51.4 µM | COc1cc2c(c(OC)c1OC)-c1c(cc3c(c1OC)OCO3)[C@H](OC(=O)c1ccccc1)[C@H](C)[C@](C)(O)[C@H]2OC(=O)/C=C/c1ccccc1 | > 200 µM | > 3.9
3 | 2.9 µM | COc1cc(C[C@@H](C)[C@@H](C)Cc2ccc(OC)c(OC)c2)ccc1O | 17.2 µM | 5.8
4 | 15.4 µM | C/C=C(\C)C(=O)O[C@H]1c2cc(OC)c(OC)c(OC)c2-c2c(cc3c(c2OC)OCO3)[C@H](OC(=O)c2ccccc2)[C@H](C)[C@H]1C | 78.2 µM | 5.1
5 | 7.9 µM | C/C=C(\C)C(=O)O[C@H]1c2cc(OC)c(OC)c(OC)c2-c2c(cc3c(c2OC)OCO3)[C@H](OC(=O)/C=C/c2ccccc2)[C@H](C)[C@]1(C)O | > 200 µM | > 25.2
6 | 6.8 µM | COc1ccc([C@@H]2O[C@H](c3ccc4c(c3)OCO4)[C@@H](C)[C@@H]2C)cc1O | 19.9 µM | 2.9
7 | 15.5 µM | COc1ccc([C@H]2O[C@H](c3ccc4c(c3)OCO4)[C@@H](C)[C@H]2C)cc1OC | 104 µM | 6.7
8 | 28.7 µM | CCCCCC(=O)O[C@H]1c2cc3c(c(OC)c2-c2c(cc(OC)c(OC)c2OC)[C@H](OC(=O)c2ccccc2)[C@@](C)(O)[C@H]1C)OCO3 | 119 µM | 4.1
9 | 20.4 µM | COc1cc2c(c(OC)c1OC)-c1c(cc3c(c1OC)OCO3)C(=O)[C@@H](C)[C@@H](C)C2 | > 200 µM | > 9.8
10 | 4.5 µM | COc1cc2c(cc1O)C[C@@H](C)[C@@H](C)[C@@H]2c1ccc(OC)c(OC)c1 | 30 µM | 6.7
11 | 7.7 µM | COc1ccc([C@H]2O[C@@H](c3ccc(OC)c(OC)c3)[C@H](C)[C@@H]2C)cc1OC [GALGRAVIN] | 43.4 µM | 5.6
12 | 9.9 µM | C/C=C(/C)C(=O)O[C@H]1c2cc(OC)c(OC)c(OC)c2-c2c(cc3c(c2OC)OCO3)[C@H](OC(C)=O)[C@H](C)[C@@H]1C [INTERIOTHERIN C] | > 200 µM | > 20.2
13 | 79.1 µM | COc1cc2c(c(OC)c1OC)-c1c(cc3c(c1OC)OCO3)[C@H](OC(C)=O)[C@H](C)[C@H](C)C2 [KADSURIN] | > 200 µM | > 2.5
14 | 4 µM | COc1cc(C[C@@H](C)[C@@H](C)Cc2ccc(O)c(OC)c2)ccc1O [MESODIHYDROGUAIARETIC ACID] | 24.9 µM | 6.2
15 | 15.7 µM | C/C=C(\C)C(=O)Oc1c(OC)c(OC)cc2c1-c1c(cc(OC)c(OC)c1OC)[C@H](O)[C@H](C)[C@H](C)C2 [METHYL SCHISANTHERIN F] | > 200 µM | > 12.7
16 | 14.8 µM | COc1ccc(C[C@@H](C)[C@@H](C)Cc2ccc(OC)c(OC)c2)cc1OC [TERAMEPROCOL] | 28.8 µM | 2
17 | 29.8 µM | CC[C@H](C)C(=O)Oc1c(OC)c(OC)cc2c1-c1c(cc(OC)c(OC)c1OC)[C@H](O)[C@H](C)[C@H](C)C2 [TIEGUSANIN A] | > 200 µM | > 6.7
18 | 18.5 µM | COc1cc2c(c(OC)c1OC)-c1c(cc(OC)c(OC)c1OC(=O)c1ccccc1)[C@H](O)[C@H](C)[C@H](C)C2 [TIEGUSANIN C] | > 200 µM | > 10.8
19 | 7.3 µM | COc1c(O)cc2c(c1OC)-c1c(cc3c(c1OC)OCO3)C[C@@H](C)[C@@H](C)[C@H]2OC(=O)/C=C/c1ccccc1 [TIEGUSANIN L] | 74.1 µM | 10.2
20 | 9.4 µM | COc1ccc(CC(C)C(C)Cc2cc(OC)c(OC)c(OC)c2)cc1OC (stereo not drawn) [TIEGUSANIN N] | 24.5 µM | 2.6
21 | 0.00195 µM | Cc1cn([C@H]2C[C@H](N=[N+]=[N-])[C@@H](CO)O2)c(=O)[nH]c1=O [ZIDOVUDINE] | > 1000 µM | > 500000
